About 1,100 (0.33%) of roughly 330,000 compounds were called active. The sample holds actives, similar compounds and a random draw of the others, so the mix is not that of the screen. Unmarked numbers belong to inactive results.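 How the source made its calls: active means at 10 µM dose, activation of 40% or more, normalized to positive control; inactive means the rest.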
Experiment: activators of apoptotic CHOP UPR arm, primary screen, cell-based, CHO-CHOP luciferase reporter, luminescence, uHTS (AID 449763);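 further: 100% = tunicamycin at 10 µg/mL and 0% = DMSO alone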
Conditions: at 10 µM, active compounds read high, percent of tunicamycin response over DMSO baseline
Method in brief: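 measured by = luciferase luminescence | assay system = CHO-CHOP cells, stable luciferase reporter of PERK-eIF2a-CHOP signalling | amount = 500 reporter cells seeded per well | timing = 6 h compound exposure at 37 °C after overnight seeding | controls = positive tunicamycin 10 µg/mL, negative DMSO alone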

Row | SMILES | activation
1 | CC(C)CNc1ncnc2c1cnn2Cc1ccc(Cl)cc1 | 2.5%
2 | CC(C)=CCC/C(C)=C/C(=O)O | 0.467%
3 | CN(C)CCCn1c(SCc2ccc(Cl)cc2)nnc1-c1ccncc1 | 139% (active)
4 | COc1ccc(OC)c(NC(=O)CSc2nc(-c3ccccc3)cc(=O)[nH]2)c1 | 4.07%
5 | COc1ccc(NC(=O)c2nc(-n3nc(C)cc3C)ccc2Cl)cc1Cl | -0.184%
6 | CC1=CC(C)(C)Nc2ccc(OC(=O)CN3C(=O)C4CCCCC4C3=O)cc21 (stereo not drawn) | 67.7% (active)
7 | CS(=O)(=O)N(Cc1ccccc1)c1ccc(C(=O)NN=C2CCCCCC2)cc1 | 43.7% (active)
8 | COc1cc(/C=C2/C(=O)ON=C2C)ccc1OCc1cccc(F)c1 | 30.3%
9 | Cn1cc(CN2CCCC(CO)C2)c(-c2ccc(Oc3ccccc3)cc2)n1 (stereo not drawn) | -1.18%
10 | CCOc1ccc2nc(Cl)c(C3CC(c4ccccc4)=NN3C(=O)c3cccs3)cc2c1 (stereo not drawn) | 85.3% (active)
11 | CCCc1cc(=S)n2c([nH]c3ccccc32)c1C#N | 54.1% (active)
12 | C=CCNc1cnn(-c2ccc(C)cc2)c(=O)c1Cl | 0.179%
13 | COc1ccc(C(=O)CSc2nnnn2C)c(OC)c1 | 0.876%
14 | CC(C)CNC(=S)NNC(=O)c1ccccc1OC(F)F | -0.805%
15 | CC1CCCC(C)N1C(=O)COC(=O)COc1ccccc1C#N (stereo not drawn) | -1.4%
16 | Clc1ccc(CN2CCCCCC2)cc1Cl | 0.707%
17 | CCN(Cc1ccccc1)C(=O)CCS(=O)(=O)c1ccc2c(c1)oc(=O)n2C | -2.75%
18 | COc1cccc(-n2c(SCC(=O)NC3CCCCC3)nc3n[nH]c(C)c3c2=N)c1 | -0.882%
19 | COc1ccc(Nc2cc(C)nc(-n3nc(C)cc3C)n2)cc1 | 62.8% (active)
20 | CCN(C(=O)CSc1ncnc2sccc12)c1c(N)n(Cc2ccccc2)c(=O)[nH]c1=O | -3.54%
21 | Cc1ccc(Oc2nc(-c3ccccn3)nc3ccccc23)cc1 | 48.5% (active)
22 | CSCCNCc1cn(-c2ccc(F)cc2F)nc1-c1ccccc1C | -1.15%
23 | COc1cc(NC(=O)c2[nH]cnc2C(N)=O)cc(C(=O)Nc2cccc(C(F)(F)F)c2)c1 | 12.8%
24 | O=C(/C=C/c1cccs1)c1cc(Cl)ccc1OC(=O)N1CCOCC1 | 2.72%

Row | SMILES | activation
25 | CC(=O)Nc1ccc(S(=O)(=O)Nc2ccc(N3CCCCC3)cc2)cc1 | 4.38%
26 | C(=N/Nc1cc(N2CCOCC2)nc(N2CCOCC2)n1)/c1ccccc1 | 4.25%
27 | CC(C)CC(=O)N1CCC(O)(CS(=O)(=O)Cc2ccccc2)CC1 | -0.00639%
28 | CC(C)[C@H](NC(=O)N1c2ccccc2NC(=O)[C@@H]1C(C)C)C(=O)N[C@H](C(=O)O)c1ccccc1 | -2.11%
29 | COc1ccc(C(=O)NC2CC(C)(C)NC(C)(C)C2)cc1OC | 0.193%
30 | CCCC(=O)Nc1ccc(C(=O)N/N=C/c2ccc[nH]2)cc1 | -0.0357%
31 | Cc1cc(C)nc(SCC(=O)N(C)C)n1 | -0.00178%
32 | CCc1ccc(CNC(=O)C2CCCN(c3nc4ccccc4o3)C2)cc1 (stereo not drawn) | -2.13%
33 | Cc1ccc(-c2nnc(-c3ccc(NC(=O)c4cccs4)cc3)o2)cc1 | 325% (active)
34 | COC(=O)c1ccc(C(=O)NC2CC(C)(C)Cc3c2cnn3-c2ccc(F)cc2)nc1 (stereo not drawn) | 0.891%
35 | CC1(C(=O)N/N=C/c2cc3c(cc2Br)OCO3)CC1(Br)Br (stereo not drawn) | 1.01%
36 | COc1ccc(-c2c(C(C)=O)c(C)nc3sc4c(=O)n(-c5ccc(C)cc5)nnc4c23)cc1 | -0.914%
37 | Cc1ccc(CNC(=O)COC(=O)C2CCC2)cc1 | 0.475%
38 | Cc1nc2sc3c(c2c(=O)n1NC(=O)CCl)CCCC3 | 1.06%
39 | Cc1ccc(-c2ccc(/C=C(\C#N)C(N)=S)o2)c([N+](=O)[O-])c1 | 3.33%
40 | Cc1ccc(CN2CCCOCCS2(=O)=O)cc1 | -0.00453%
41 | Fc1ccc2nc(-c3ccccc3)nc(SCc3nnc(-c4ccccc4)o3)c2c1 | 0.865%
42 | COc1cc(N=Cc2c(O)c3ccccc3oc2=O)c(OC)cc1Cl | 3.5%
43 | Cc1ccccc1CN(c1ccc(C(=O)NCC2CCCO2)cc1)S(C)(=O)=O (stereo not drawn) | -1.43%
44 | COc1ccc(CCNC(=O)CCc2ccccc2O)cc1OC | -0.118%
45 | Nc1nc(SCC(=O)NN(c2ccccc2)c2ccccc2)n[nH]1 | -0.687%
46 | COc1ccc(NC(=O)C2=C(C)NC(=O)NC2c2ccccc2[N+](=O)[O-])cc1 (stereo not drawn) | -2.61%
47 | O=C(NNc1cc(Cl)ccc1Cl)c1cccnc1Cl | 0.393%
48 | CCOc1ccc(NC(=O)c2nc(SCC)ncc2Cl)cc1 | 0.746%

Row | SMILES | activation
49 | COc1cnc(-c2ccccn2)nc1Oc1ccc(C(C)(C)C)cc1 | 3.2%
50 | C1=C(N2CCOCC2)/C(=C/c2nc3ccccc3[nH]2)CC1 | -3.2%
51 | CCOC(=O)c1c(NC(=O)CCCN2CCOCC2)sc2c1CC(C)(C)OC2 | -2.37%
52 | Cc1nn(CC#N)c(=O)n1N(C)c1ncc(C(F)(F)F)cc1Cl | -1.47%
53 | COc1ccc(-n2cc(CNC3CCOCC3)c(-c3cccc(F)c3)n2)cc1 | 0.961%
54 | O=C(CSc1nnc(SCc2ccc(F)cc2)s1)Nc1ccc(C(=O)O)cc1 | -2.09%
55 | CCn1c(SCC(=O)Nc2cc(C)ccc2C)nnc1-c1cnccn1 | -1.53%
56 | CC1CCCCC1NC(=O)CSc1nnc(-c2ccncc2)n1CCCN(C)C (stereo not drawn) | -1.77%
57 | COc1ccc(-c2cc(C(F)(F)F)nc(S(C)(=O)=O)n2)cc1OC | 106% (active)
58 | CCOC(=O)/C=c1\s/c(=C\c2ccc(C#N)cc2)c(=O)n1CC(=O)Nc1cccc(C)c1C | 75.5% (active)
59 | COc1ccc(C(=O)Nc2cc(S(=O)(=O)N3CCCC3)ccc2Cl)cc1 | 0.727%
60 | O=C1CC(c2cccc(Cl)c2)CC(O)=C1C=Nc1ccccc1 (stereo not drawn) | 50% (active)
61 | Cc1ccc(OCC(=O)Nc2ccc(NC(=O)c3cccs3)cc2)c(C)c1 | 0.176%
62 | Cc1ccc(CN2CCN(c3ncccn3)CC2)c(C)c1 | 0.144%
63 | O=C1CCN(C(=O)Nc2ccccc2)N1 | -2.23%
64 | C[C@H](C(=O)CC(=O)OC(C)(C)C)[C@H](O)c1ccc(C(F)(F)F)cc1 | 1.59%
65 | O=C(Nc1c2c(nn1-c1ccccc1)CS(=O)(=O)C2)C1CCCC1 | -0.808%
66 | COc1ccc(N=C2SC(C(=O)Nc3ccc(F)cc3)CC(=O)N2C)cc1 (stereo not drawn) | -0.141%
67 | Cc1cc(C(=O)CCl)c(C)n1CC1COc2ccccc2O1 (stereo not drawn) | 174% (active)
68 | CC(=O)c1sc(N/N=C\c2ccc(C)cc2)nc1C | 5.8%
69 | O=C(Nc1ccc(-n2ccnc2P(=O)(O)c2ccccc2)cc1)c1ccccc1Br | -1.3%
70 | O=S(=O)(NCCc1ccc(F)cc1)c1cccc2cccnc12 | 0.907%
71 | Cc1ccc(NC(=O)C(=O)NCc2ccc(/C=N/NC(=O)c3c(C)nc4cc(C)ccn34)o2)cc1 | 4.97%
72 | COc1ccccc1-n1c(SCC(=O)O)nc2sc3c(c2c1=O)CCC3 | 1.38%

Row | SMILES | activation
73 | COc1cccc2sc(Nc3nc(C)c(C(C)=O)s3)nc12 | 309% (active)
74 | O=C(COC(=O)CN1C(=O)C2CCCCC2C1=O)Nc1ccc(F)c(F)c1F (stereo not drawn) | 1.69%
75 | CCc1noc(C)c1C(=O)NNC(=O)c1ccc(F)cc1 | -0.408%
76 | COc1ccccc1/C=N\Nc1cc(C)nc(-n2nc(C)cc2C)n1 | 80.6% (active)
77 | O=C(CC(NCCN1CCOCC1)C(=O)O)Nc1cccc(Cl)c1 (stereo not drawn) | -1.8%
78 | Cc1cccc(Nc2nc3c(S(=O)(=O)c4ccccc4)nnn3c3ccccc23)c1C | 145% (active)
79 | COc1ccc(OC)c(-c2csc(NC(=O)C3=NNC(=O)CC3)n2)c1 | -1.74%
80 | Cc1ccc(NC(=O)CCOc2ccccc2)cc1S(=O)(=O)Nc1ccccc1Cl | 2.43%
81 | Cc1ccc(Nc2nc(N)nc(CN3CCN(Cc4ccccc4)CC3)n2)cc1Cl | 0.453%
82 | CCC(O)CNc1nc(-n2nc(C)cc2C)nc2sc3c(c12)CC(C)(C)OC3 (stereo not drawn) | -0.387%
83 | S=C1SCN(CCN2CCOCC2)CN1Cc1ccccc1 | 129% (active)
84 | C=CCN1CN(S(=O)(=O)c2ccc(OC)cc2)c2nc3ccccc3nc21 | 0.29%
85 | COc1cc(/C=C2/C(=O)ON=C2C)ccc1OCc1ccccc1F | 66.3% (active)
86 | Cc1ccc(Cc2cnc(NC(=O)/C(C#N)=C/c3ccc(-c4cccc([N+](=O)[O-])c4)o3)s2)cc1 | 73.3% (active)
87 | C=Cn1c(C(=O)O)ccc1-c1ccc(OC)cc1 | -1.21%
88 | CC(=O)Nc1ccc(Nc2nc3c(S(=O)(=O)c4ccc(C)c(C)c4)nnn3c3ccccc23)cc1 | 0.65%
89 | COc1ccc(CN2C(=O)CN=C2Nc2ccc(C)cc2C)cc1 | 1.91%
90 | COc1ccc(S(=O)(=O)NC(C)C(=O)N2CCCCCC2)cc1 (stereo not drawn) | -2.32%
91 | CCCCCCC(=O)N(O)C1CC(=O)N(c2ccccc2)C1=O (stereo not drawn) | 1.5%
92 | Cc1cccc(OCc2nnc(SCc3nc4cc(C(F)(F)F)ccc4c(=O)[nH]3)o2)c1 | 1.49%
93 | O=C(NCC12CC3CC(C1)CC(CNC(=O)N1CCCC1)(C3)C2)N1CCCC1 | -2.08%
